Results: ChEMBL document CHEMBL1153899, “Discovery of benzothiazole derivatives as efficacious and enterocyte-specific MTP inhibitors” (Bioorg Med Chem Lett, 2009)
Calls of active or inactive are those of the source. No cut-off for these calls is given here.

Assays:
[1] = Cmax in Sprague-Dawley rat at 1 mg/kg, iv; format: ADME, organism-based; set-up: dose 1 mg/kg, route intravenous; conditions: in vivo
[2] = AUC (0 to infinity) in Sprague-Dawley rat at 1 mg/kg, iv; format: ADME, organism-based; set-up: time infinity, dose 1 mg/kg, route intravenous; conditions: plasma
[3] = Cmax in Sprague-Dawley rat at 3 mg/kg, po; format: ADME, organism-based; set-up: dose 3 mg/kg, route oral; conditions: in vivo
[4] = Tmax in Sprague-Dawley rat at 3 mg/kg, po; format: ADME, organism-based; set-up: dose 3 mg/kg, route oral; conditions: in vivo
In short: (§1)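 Rats dosed orally at 3 mg/kg; Cmax, Tmax, oral half-life and AUC determined from plasma, and oral bioavailability (%F) calculated against the 1 mg/kg IV bolus.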

[5] = Half life in Sprague-Dawley rat at 3 mg/kg, po; format: ADME, organism-based; set-up: dose 3 mg/kg, route oral; conditions: in vivo
[6] = AUC (0 to infinity) in Sprague-Dawley rat at 3 mg/kg, po; format: ADME, organism-based; set-up: dose 3 mg/kg, route oral, time infinity; conditions: plasma
[7] = Oral bioavailability in Sprague-Dawley rat at 3 mg/kg; format: ADME, organism-based; conditions: in vivo; in short: as §1
[8] = AUC (0 to infinity) in Sprague-Dawley rat plasma at 3 mg/kg, po; format: ADME, organism-based; set-up: time infinity, dose 3 mg/kg, route oral
In short: (§2)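 Dose-proportionality PK in Sprague–Dawley rats (n = 3) given single oral doses of 3, 10, 30 or 100 mg/kg. Liver and plasma were sampled at 0.5, 1, 2, 4 and 8 h and assayed for drug concentration to derive Cmax, AUC(0–∞) and T1/2.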

[9] = AUC (0 to infinity) in Sprague-Dawley rat plasma at 10 mg/kg, po; format: ADME, organism-based; set-up: time infinity, dose 10 mg/kg, route oral; in short: as §2
[10] = AUC (0 to infinity) in Sprague-Dawley rat plasma at 30 mg/kg, po; format: ADME, organism-based; set-up: time infinity, dose 30 mg/kg, route oral; in short: as §2
[11] = AUC (0 to infinity) in Sprague-Dawley rat plasma at 100 mg/kg, po; format: ADME, organism-based; set-up: time infinity, dose 100 mg/kg, route oral; in short: as §2
[12] = Cmax in Sprague-Dawley rat plasma at 3 mg/kg, po; format: ADME, organism-based; set-up: dose 3 mg/kg, route oral; in short: as §2
[13] = Cmax in Sprague-Dawley rat plasma at 10 mg/kg, po; format: ADME, organism-based; set-up: dose 10 mg/kg, route oral; in short: as §2
[14] = Cmax in Sprague-Dawley rat plasma at 30 mg/kg, po; format: ADME, organism-based; set-up: dose 30 mg/kg, route oral; in short: as §2
[15] = Cmax in Sprague-Dawley rat plasma at 100 mg/kg, po; format: ADME, organism-based; set-up: dose 100 mg/kg, route oral; in short: as §2
[16] = Half life in Sprague-Dawley rat plasma at 3 mg/kg, po; format: ADME, organism-based; set-up: dose 3 mg/kg, route oral; in short: as §2
[17] = Half life in Sprague-Dawley rat plasma at 10 mg/kg, po; format: ADME, organism-based; set-up: dose 10 mg/kg, route oral; in short: as §2
[18] = Half life in Sprague-Dawley rat plasma at 30 mg/kg, po; format: ADME, organism-based; set-up: dose 30 mg/kg, route oral; in short: as §2
[19] = Half life in Sprague-Dawley rat plasma at 100 mg/kg, po; format: ADME, organism-based; set-up: dose 100 mg/kg, route oral; in short: as §2
[20] = AUC (0 to infinity) in Sprague-Dawley rat liver at 3 mg/kg, po; format: ADME, organism-based; set-up: time infinity, dose 3 mg/kg, route oral; in short: as §2
[21] = AUC (0 to infinity) in Sprague-Dawley rat liver at 10 mg/kg, po; format: ADME, organism-based; set-up: time infinity, dose 10 mg/kg, route oral; in short: as §2
[22] = AUC (0 to infinity) in Sprague-Dawley rat liver at 30 mg/kg, po; format: ADME, organism-based; set-up: dose 30 mg/kg, route oral, time infinity; in short: as §2
[23] = AUC (0 to infinity) in Sprague-Dawley rat liver at 100 mg/kg, po; format: ADME, organism-based; set-up: time infinity, dose 100 mg/kg, route oral; in short: as §2
[24] = Cmax in Sprague-Dawley rat liver at 3 mg/kg, po; format: ADME, organism-based; set-up: dose 3 mg/kg, route oral; in short: as §2
[25] = Cmax in Sprague-Dawley rat liver at 10 mg/kg, po; format: ADME, organism-based; set-up: dose 10 mg/kg, route oral; in short: as §2
[26] = Cmax in Sprague-Dawley rat liver at 30 mg/kg, po; format: ADME, organism-based; set-up: dose 30 mg/kg, route oral; in short: as §2
[27] = Cmax in Sprague-Dawley rat liver at 100 mg/kg, po; format: ADME, organism-based; set-up: dose 100 mg/kg, route oral; in short: as §2
[28] = Half life in Sprague-Dawley rat liver at 3 mg/kg, po; format: ADME, organism-based; set-up: dose 3 mg/kg, route oral; in short: as §2
[29] = tested on: Mus musculus; assay: Decrease in total food intake in 28-day diet-induced obesity C57BL/6 mouse model at 1 to 3 mg/kg, po daily for 4 weeks measured on day 4

Cmax [1]: 5980 ng/mL | AUC(0-inf) [2]: 976 ng·h/mL | Cmax [3]: 22.2 ng/mL | Tmax [4]: 0.5 h | half-life [5]: 2.13 h | AUC(0-inf) [6]: 40.8 ng·h/mL | bioavailability [7]: 1.29% | AUC(0-inf) [8]: 109 ng·h/mL | AUC(0-inf) [9]: 224 ng·h/mL | AUC(0-inf) [10]: 510 ng·h/mL | AUC(0-inf) [11]: 598 ng·h/mL | Cmax [12]: 35 ng/mL | Cmax [13]: 58 ng/mL | Cmax [14]: 49.5 ng/mL | Cmax [15]: 69.5 ng/mL | half-life [16]: 2.42 h | half-life [17]: 7.91 h | half-life [18]: 10.4 h | half-life [19]: 5.44 h | AUC(0-inf) [20]: 1220 ng·h/mL | AUC(0-inf) [21]: 2640 ng·h/mL | AUC(0-inf) [22]: 3030 ng·h/mL | AUC(0-inf) [23]: 1780 ng·h/mL | Cmax [24]: 57 µg/kg | Cmax [25]: 90.1 µg/kg | Cmax [26]: 73.1 µg/kg | Cmax [27]: 84 µg/kg | half-life [28]: 10.7 h
SMILES: CC(C)c1ccc(-c2ccccc2C(=O)Nc2ccc3nc(C(=O)N[C@H](C(=O)N(C)Cc4ccc(F)cc4)c4ccccc4)sc3c2)cc1
Activity [29]: Active
